The source made the active and inactive calls. The rule behind the calls is not given here.
Key:
[1] = tested on: Plasmodium falciparum; test: Inhibition of recombinant His-tagged Plasmodium falciparum GAPDH expressed in Escherichia coli assessed as reduction in NADH formation by measuring Kinact/Ki ratio in presence of NAD+, DL-glyceraldehyde 3-phosphate and GAPDH by spectrophotometry based Ferdinand assay
[2] = tested on: Plasmodium falciparum; test: Antimalarial activity against CQ-susceptible Plasmodium falciparum D10 infected in human type A-positive red blood cells assessed as inhibition of parasite growth incubated for 72 hrs by spectrophotometry based parasite lactate dehydrogenase assay; format: functional, organism-based
In short: (§1)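 pLDH assay on P. falciparum D10 and W2 blood-stage cultures exposed to compound for 72 h; chloroquine run as control. IC50 values are the mean of three separate experiments, each done in duplicate, with SD.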

[3] = Selectivity index, ratio of IC50 for human HMEC1 cells to IC50 for antimalarial activity against CQ-resistant Plasmodium falciparum W2 infected in human type A-positive red blood cells; format: toxicity; conditions: read-out: Ratio IC50
In short: (§2)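 SI taken as HMEC-1 IC50 divided by antiplasmodial IC50. […] Each value is the mean of three experiments done in duplicate, with SD.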

[4] = Selectivity index, ratio of IC50 for human HMEC1 cells to IC50 for antimalarial activity against CQ-susceptible Plasmodium falciparum D10 infected in human type A-positive red blood cells; format: toxicity; conditions: read-out: Ratio IC50; in short: as §2
[5] = tested on: HMEC-1; test: Cytotoxicity in human HMEC1 cells assessed as reduction in cell viability incubated for 72 hrs by MTT assay; format: cell-based; conditions: HMEC-1, 72 h
In short: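 Human endothelial HMEC-1 cells exposed to compound for 72 h, then viability read by MTT (tetrazolium reduction) assay. Values are the mean ± SD of three separate experiments, each run in duplicate.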

[6] = tested on: Plasmodium falciparum; test: Antimalarial activity against CQ-resistant Plasmodium falciparum W2 infected in human type A-positive red blood cells assessed as inhibition of parasite growth incubated for 72 hrs by spectrophotometry based parasite lactate dehydrogenase assay; format: functional, organism-based; in short: as §1
[7] = Plasmodium falciparum, D10, 72 h, read-out: IC50
[8] = Plasmodium falciparum, W2, 72 h, read-out: IC50

Row | SMILES | Ratio [1] | IC50 [2, 7] [nM] | selectivity ratio [3] | selectivity ratio [4] | IC50 [5] [nM] | IC50 [6, 8] [nM] | IC50 [2] | IC50 [6]
1 | N[C@H](C(=O)NCc1ccccc1)[C@@H]1CC(Br)=NO1 | 0.6 s⁻¹ M⁻¹ | 360 | 31 | 41.4 | 14900 | 480 | – | –
2 | N[C@H](C(=O)OCc1ccccc1)[C@@H]1CC(Br)=NO1 | 6.6 s⁻¹ M⁻¹ | 370 | > 250 | > 176 | > 65000 | 260 | – | –
3 | N[C@H](CS(=O)(=O)Cc1ccccc1)[C@@H]1CC(Br)=NO1 | inactive | – | – | – | – | – | – | –
4 | N[C@H](CS(=O)(=O)Cc1ccccc1)[C@H]1CC(Br)=NO1 | 1.6 s⁻¹ M⁻¹ | – | – | – | – | – | Not Active | Not Active
5 | CCN(CC)CCCC(C)Nc1ccnc2cc(Cl)ccc12 (configuration not stated) [CHLOROQUINE] | – | – | – | – | > 40000 | – | – | –
6 | N[C@H](C(=O)O)[C@@H]1CC(Br)=NO1 | 0.7 s⁻¹ M⁻¹ | 350 | 57.9 | 56.3 | 19700 | 340 | – | –
7 | N[C@H](C(=O)NCc1ccc(F)cc1)[C@@H]1CC(Br)=NO1 | inactive | – | – | – | – | – | – | –
8 | N[C@H](CSCc1ccccc1)[C@@H]1CC(Br)=NO1 | 1.6 s⁻¹ M⁻¹ | – | – | – | – | – | Not Active | Not Active
9 | N[C@H](CSCc1ccccc1)[C@H]1CC(Br)=NO1 | 0.2 s⁻¹ M⁻¹ | – | – | – | – | – | Not Active | Not Active
10 | COc1ccc(CNC(=O)[C@@H](N)[C@@H]2CC(Br)=NO2)cc1 | inactive | – | – | – | – | – | – | –
11 | N[C@H](C(=O)NCc1ccc([N+](=O)[O-])cc1)[C@@H]1CC(Br)=NO1 | 1.9 s⁻¹ M⁻¹ | 790 | 50.1 | 45.7 | 36100 | 720 | – | –
12 | N[C@H](C(=O)NCCc1ccccc1)[C@@H]1CC(Br)=NO1 | 0.4 s⁻¹ M⁻¹ | 280 | > 400 | > 357 | > 100000 | 250 | – | –
13 | N[C@H](COCc1ccccc1)[C@@H]1CC(Br)=NO1 | 2.6 s⁻¹ M⁻¹ | – | – | – | – | – | Not Active | Not Active
14 | COC(=O)[C@@H](N)[C@@H]1CC(Br)=NO1 | 10.7 s⁻¹ M⁻¹ | 790 | 39.5 | 44 | 34800 | 880 | – | –
